Active and inactive are the calls of the source. The calls are words filed in the database; no cut-off is given here.
What was measured:
[1] = tested on: Brain; assay: Ratio of drug level in brain after 2 mins to drug level in brain after 60 mins in ICR mouse; format: ADME, tissue-based; details: in vivo
How it was run: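 Male normal ICR mice (5 weeks old), n = 5 per time point, received a tail-vein injection of [18F] tracer (740–1110 kBq/mL) in saline containing 10% EtOH. Mice were sacrificed at 2, 10, 30 and 60 min. Organs were removed, weighed and gamma-counted, and data were expressed as %ID/g.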

[2] = Ratio of drug level in brain to blood in ICR mouse after 2 mins; format: ADME, tissue-based; details: brain and blood, read-out: BBR
How it was run: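 Male ICR mice (5 weeks) received the ¹⁸F tracer (740–1110 kBq/mL) in saline with 10% EtOH by tail-vein injection. Five mice per time point were sacrificed at 2, 10, 30 and 60 min. Organs were removed, weighed and gamma-counted, and expressed as %ID/g. The ratio is brain %ID/g over blood %ID/g at 2 min.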

[3] = target: Amyloid-beta precursor protein (Homo sapiens, UniProt P05067); assay: Displacement of [125I]IMPY from amyloid beta (1 to 42) (unknown origin) after 3 hrs by gamma counting analysis
Amyloid-beta precursor protein, sequence (P05067 whole entry): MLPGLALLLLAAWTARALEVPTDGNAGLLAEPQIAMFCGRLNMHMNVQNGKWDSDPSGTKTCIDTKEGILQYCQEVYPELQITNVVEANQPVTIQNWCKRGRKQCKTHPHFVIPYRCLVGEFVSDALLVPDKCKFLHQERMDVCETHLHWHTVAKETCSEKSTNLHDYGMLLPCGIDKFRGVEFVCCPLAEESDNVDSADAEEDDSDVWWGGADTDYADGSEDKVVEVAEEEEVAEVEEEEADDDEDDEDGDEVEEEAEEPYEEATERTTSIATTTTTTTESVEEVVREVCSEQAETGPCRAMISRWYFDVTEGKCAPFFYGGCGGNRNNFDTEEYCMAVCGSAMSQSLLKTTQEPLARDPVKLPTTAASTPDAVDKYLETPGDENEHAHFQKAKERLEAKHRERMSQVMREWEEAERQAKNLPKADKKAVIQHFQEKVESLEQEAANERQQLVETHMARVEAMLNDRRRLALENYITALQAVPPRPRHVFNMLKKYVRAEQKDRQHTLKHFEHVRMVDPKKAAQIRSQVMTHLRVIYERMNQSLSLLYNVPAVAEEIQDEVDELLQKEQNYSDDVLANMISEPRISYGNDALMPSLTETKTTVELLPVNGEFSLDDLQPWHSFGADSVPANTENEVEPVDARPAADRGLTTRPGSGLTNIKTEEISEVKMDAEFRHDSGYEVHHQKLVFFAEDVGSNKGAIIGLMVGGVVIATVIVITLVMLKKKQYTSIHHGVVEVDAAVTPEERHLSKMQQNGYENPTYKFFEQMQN
How it was run: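 Test compound ranged over 10^-4 to 10^-8.5 in ethanol, in 0.05% BSA, 1 mL total. Incubation was 3 h at room temperature, then GF/B filtration and gamma counting. IC50 came from three independent experiments, and Ki was derived by Cheng–Prusoff.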

[4] = species: Mus musculus; assay: Binding affinity to amyloid beta in transgenic C57BL/6 mouse hippocampus harboring APPswe and PSEN1 double mutation at 185 to 370 kBq after 1 hr by autoradiographic analysis; format: tissue-based; details: tested as the 18F-labelled form
How it was run: (§1)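 Paraffin-embedded brain sections from male APPswe/PSEN1 transgenic C57BL6 mice (11 months old) and wild-type C57BL6 controls (11 months old) were incubated with [18F] tracer (185–370 kBq) for 1 h at room temperature, washed with 40% EtOH, dried and exposed to an imaging plate for 1 h. Plaques were confirmed on the same sections by thioflavin-S (0.125%) fluorescent staining.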

[5] = species: Mus musculus; assay: Binding affinity to amyloid beta in wild-type C57BL/6 mouse brain at 185 to 370 kBq after 1 hr by autoradiographic analysis; format: tissue-based; details: tested as the 18F-labelled form; how it was run: as §1
[6] = species: Mus musculus; assay: Binding affinity to amyloid beta in transgenic C57BL/6 mouse hippocampus harboring APPswe and PSEN1 double mutation at 185 to 370 kBq after 1 hr by thioflavin-S staining-based assay; format: tissue-based; details: tested as the 18F-labelled form; how it was run: as §1
[7] = species: Mus musculus; assay: Binding affinity to amyloid beta in transgenic C57BL/6 mouse cerebellum harboring APPswe and PSEN1 double mutation at 185 to 370 kBq after 1 hr by thioflavin-S staining-based assay; format: tissue-based; details: tested as the 18F-labelled form; how it was run: as §1
[8] = species: Mus musculus; assay: Binding affinity to amyloid beta in transgenic C57BL/6 mouse cortex harboring APPswe and PSEN1 double mutation at 185 to 370 kBq after 1 hr by autoradiographic analysis; details: tested as the 18F-labelled form; how it was run: as §1
[9] = species: Mus musculus; assay: Binding affinity to amyloid beta in transgenic C57BL/6 mouse cortex harboring APPswe and PSEN1 double mutation at 185 to 370 kBq after 1 hr by thioflavin-S staining-based assay; details: tested as the 18F-labelled form; how it was run: as §1
[10] = species: Mus musculus; assay: Binding affinity to amyloid beta in transgenic C57BL/6 mouse cerebellum harboring APPswe and PSEN1 double mutation at 185 to 370 kBq after 1 hr by autoradiographic analysis; format: tissue-based; details: tested as the 18F-labelled form; how it was run: as §1

`CN(C)c1ccc(-c2cc3cc([125I])ccc3[nH]2)cc1` gave a Ratio [1] of 1.68 and a Kp at 2 min [2] of 0.19.
`CN(CCF)c1ccc(-c2cc3ccccc3n2C)cc1` gave a Ki [3] of 117 nM.
For `CN(CCCF)c1ccc(-c2cc3ccccc3n2C)cc1`, the Ki [3] was 79.7 nM.
Work on `Cn1c(-c2ccc(NCCCF)cc2)cc2ccccc21` yielded a Ki [3] of 1100 nM.
`CN(CCCF)c1ccc(-c2cc3ccccc3[nH]2)cc1` gave a Ki [3] of 31.5 nM.
With `CN(CCF)c1ccc(-c2cc3ccccc3[nH]2)cc1` the Activity [4] was “Active”, the Activity [5] was “inactive” and the Activity [6] was “Active”. The Activity [7] was “Active”, the Ki [3] was 28.4 nM and the Activity [8] was “Active”. For the same molecule, the Activity [9] was “Active” and the Activity [10] was “Active”.
